A short description of data set [1]: Oral bioavailability in mouse (nude) (dose of 25 mg/kg). The conditions noted are these: in vivo. In kind it is ADME, organism-based. The gist of the method: (§1)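 Serum pharmacokinetics in nude mice or cynomolgus monkeys after oral (po) or iv dosing. Compounds were given as hydrochloride salts in 20% HPβCD unless otherwise noted. Other formulations were the hydrochloride salt in saline, the micronized free base in 20% HPβCD or corn oil (po) with saline for iv, or the hydrochloride salt in 0.4% methyl cellulose (po).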

The target of data set [2] is T1, Protein farnesyltransferase (Homo sapiens, UniProt P49354+P49356). The data set is described as follows: In vitro inhibition of farnesyltransferase farnesylation of the H-ras oncogene. In kind it is protein-complex assay.
Data set [3] is described as follows: In vivo antitumor efficacy in nude mice by injecting a dose of 25 mg/kg, as HCl salt in saline solution, perorally and the total drug exposure was determined (0-4 hr). The class given is ADME, organism-based. The arrangement: time < 4 hr, dose 25 mg/kg, route oral. Conditions: mouse, po.
A short description of data set [4]: In vivo antitumor efficacy in nude mice by injecting a dose of 25 mg/kg, as HCl salt in saline solution, iv and the total drug exposure was determined. (0-4 hr). The conditions noted are these: mouse. More on the design: time < 4 hr, dose 25 mg/kg, route intravenous. In kind it is ADME, organism-based.
The target in data set [5] is T1, Protein farnesyltransferase. The data set is described as follows: Inhibition of Farnesyltransferase from Ras-CVLS or Ras-CVLL in Cos-7 monkey kidney cells. The class given is cell-based, Chlorocebus aethiops.
Data set [6] can be described thus: In vivo antitumor efficacy in nude mice by injecting a dose of 25 mg/kg, as HCl salt in saline solution, iv and the serum half-life was determined. The class given is ADME, organism-based. Conditions: mouse. The arrangement: dose 25 mg/kg, route intravenous.
The test system of data set [7] is Mus musculus. The data set is described as follows: In vivo antitumor efficacy in nude mice by injecting a dose of 25 mg/kg, as HCl salt in saline solution, perorally and the duration of action was reported. In kind it is ADME, organism-based. The arrangement: dose 25 mg/kg, route oral. Conditions: po.
Data set [8] can be described thus: (§2) Maximal plasma concentration in nude mice after 25 mg/kg oral dose. In kind it is ADME, organism-based. The arrangement: dose 25 mg/kg, route oral. Conditions: mouse.
Data set [9] in a line: In vivo antitumor efficacy in nude mice 0-24 hr after peroral dose of 25 mg/kg expressed as Area under the curve. The class given is ADME, organism-based. More on the design: time < 24 hr, dose 25 mg/kg, route oral. Conditions: nude, mouse, po. The gist of the method: as §1
For data set [10], the system named is Cynomolgus monkey. In words: In vivo antitumor efficacy after peroral dose of 10 mg/kg in cynomolgus monkeys expressed as duration for which compound was present above IC50. The conditions noted are these: po. The class given is ADME, organism-based, Macaca fascicularis. The arrangement: dose 10 mg/kg, route oral. An outline of the steps:
as §1

A short description of data set [11]: as §2. The conditions noted are these: mouse. The class given is ADME, organism-based. More on the design: dose 25 mg/kg, route oral. An outline of the steps:
as §1
This is another data set of the same source.

The nature of data set [12]: (§3) Maximal plasma concentration in cynomolgus monkeys after 10 mg/kg oral dose. The class given is ADME, organism-based, Macaca fascicularis. The conditions noted are these: cynomolgus monkey, plasma. More on the design: dose 10 mg/kg, route oral. The gist of the method: as §1
Data set [13] deals with Cynomolgus monkey. The description is as §3. The arrangement: dose 10 mg/kg, route oral. Conditions: in vivo. The class given is ADME, organism-based, Macaca fascicularis. The gist of the method: as §1
The subject of data set [14] is Mus musculus. The data set is described as follows: In vivo antitumor efficacy after peroral dose of 25 mg/kg in mice expressed as duration for which compound was present above IC50. In kind it is ADME, organism-based. The arrangement: dose 25 mg/kg, route oral. Conditions: po. The gist of the method: as §1
Data set [15] in a line: In vivo antitumor efficacy in nude mice by injecting a dose of 25 mg/kg iv and serum half-life was determined. In kind it is ADME, organism-based. More on the design: dose 25 mg/kg, route intravenous. The conditions noted are these: mouse. An outline of the steps:
as §1

The subject of data set [16] is Mus musculus. In words: In vivo antitumor efficacy after peroral dose of 10 mg/kg in mice expressed as duration for which compound was present above IC50. The class given is ADME, organism-based. The arrangement: dose 10 mg/kg, route oral. The conditions noted are these: po. An outline of the steps: as §1
A short description of data set [17]: Maximal plasma concentration in cynomolgus monkeys after 5 mg/kg oral dose. The class given is ADME, organism-based, Macaca fascicularis. The arrangement: dose 5 mg/kg, route oral. Conditions: cynomolgus monkey. The gist of the method:
as §1

Data set [18] is described as follows: In vivo antitumor efficacy in nude mice after peroral dose of 10 mg/kg expressed as Area under the curve. In kind it is ADME, organism-based. The arrangement: dose 10 mg/kg, route oral. The conditions noted are these: mouse, po. The gist of the method:
as §1

The nature of data set [19]: Bioavailability in cynomolgus monkey (dose 5 mg/kg i.v.). The class given is ADME, organism-based, Macaca fascicularis. The conditions noted are these: in vivo, iv. The gist of the method:
as §1

The nature of data set [20]: In vivo antitumor efficacy in cynomolgus monkeys 0-48 hr after peroral dose of 5 mg/kg expressed as Area under the curve. The conditions noted are these: cynomolgus monkey, po. In kind it is ADME, organism-based, Macaca fascicularis. More on the design: time < 48 hr, dose 5 mg/kg, route oral. The gist of the method: as §1
The nature of data set [21]: In vivo antitumor efficacy in cynomolgus monkeys by injecting a dose of 5 mg/kg, as HCl salt in saline solution,i/v and the serum half-life was determined. In kind it is ADME, organism-based, Macaca fascicularis. More on the design: dose 5 mg/kg. The conditions noted are these: cynomolgus monkey, iv. The gist of the method:
as §1

Data set [22] concerns the target geranylgeranyltransferase type-I (Rattus norvegicus, UniProt P53610+Q04631). In words: Inhibition of rat Geranylgeranyl transferase (GGPT). In kind it is protein-complex assay.
Data set [23] can be described thus: In vivo antitumor efficacy in nude mice 0-24 hr after iv dose of 25 mg/kg expressed as Area under the curve. The class given is ADME, organism-based. More on the design: time < 24 hr, dose 25 mg/kg, route intravenous. The conditions noted are these: mouse. An outline of the steps:
as §1

The nature of data set [24]: In vivo antitumor efficacy peroral dose of 25 mg/kg expressed as duration for which compound was present above IC50. The class given is ADME, organism-based. Conditions: po. More on the design: dose 25 mg/kg, route oral. The gist of the method: as §1
Data set [25] in a line: In vivo antitumor efficacy in cynomolgus monkeys 0-48 hr after iv dose of 5 mg/kg expressed as Area under the curve. The class given is ADME, organism-based, Macaca fascicularis. More on the design: time < 48 hr, dose 5 mg/kg, route intravenous. The conditions noted are these: cynomolgus monkey. The gist of the method:
as §1

Data set [26] is described as follows: In vivo antitumor efficacy in cynomolgus monkeys 0-48 hr after peroral dose of 10 mg/kg expressed as Area under the curve. The class given is ADME, organism-based, Macaca fascicularis. The arrangement: time < 48 hr, dose 10 mg/kg, route oral. The conditions noted are these: cynomolgus monkey, po. An outline of the steps:
as §1

Results on two compounds are retold here after ChEMBL document CHEMBL1131493, “Inhibitors of farnesyl protein transferase. 4-Amido, 4-carbamoyl, and 4-carboxamido derivatives of 1-(8-chloro-6,11-dihydro-5H-benzo[5,6]- cyclohepta[1,2-b]pyridin-11-yl)piperazine and 1-(3-bromo-8-chloro-6,11- dihydro-5H-benzo[5,6]cyclohepta[1,2-b]pyridin-11-yl)piperazine” (J Med Chem, 1998).

Structures are written as SMILES.

As a reminder, the bioavailability is the share of a dose that reaches the circulation, judged against a reference dose that is usually intravenous. By IC50 is commonly meant the concentration at which inhibition is half-maximal. In general, AUC refers to the area under the concentration-time curve, a measure of exposure. As a reminder, the half-life is the time needed for the level to fall by half in the phase considered. As usually defined, the Cmax is the highest concentration seen after dosing. In the case of `CN1CCC(CC(=O)N2CCN(C3c4ccc(Cl)cc4CCc4cccnc43)CC2)CC1` (configuration not stated), in [1], the bioavailability was determined as 32%. The IC50 amounted to 1.4 µM in [2] and 0.93 µM in data set [5]. The area under the curve (AUC) at 4 h in data set [3] was determined as 1300 ng·h/mL; in data set [4], 4100 ng·h/mL. In addition, in [6], the half-life is over 1 h. The “Time above IC50” value with Mus musculus [7] was 4 h. The same compound showed a Cmax in [8] of 1400 nM.
For the compound `O=C(Cc1cc[n+]([O-])cc1)N1CCN(C2c3ccc(Cl)cc3CCc3cc(Br)cnc32)CC1` (configuration not stated), the area under the curve (AUC) at 24 h came out at 19600 ng·h/mL in data set [9] and 23400 ng·h/mL in data set [23]. Further, the bioavailability in [1] was 84%; in [19], 38.5%. Also, the “Time above IC50” value in the data set with Cynomolgus monkey [10] amounted to 24 h; in the data set on Mus musculus [14], 7 h; with Mus musculus [16], 24 h; in data set [24], 6 h. For the same compound, the Cmax was 10000 nM in [11], 5700 nM in data set [12], 3000 nM in the data set on Cynomolgus monkey [13] and 1200 nM in data set [17]. The half-life was 1.2 h in [15] and 2.6 h in [21]. For the same compound, the AUC in [18] stood at 16700 ng·h/mL. In addition, the area under the curve (AUC) at 48 h came out at 9400 ng·h/mL in [20], 24400 ng·h/mL in data set [25] and 35600 ng·h/mL in data set [26]. In data set [22], this compound yielded a half-inhibitory concentration (IC50) of over 38 µM.
